In ChEMBL document CHEMBL4304758, “Development of Peptide-Based Sirtuin Defatty-Acylase Inhibitors Identified by the Fluorescence Probe, SFP3, That Can Efficiently Measure Defatty-Acylase Activity of Sirtuin” (J Med Chem, 2019) one finds IC50 data, which are given here for 2 molecules.

The target in test [1] is NAD-dependent protein deacylase sirtuin-6 (Homo sapiens, UniProt Q8N6T7). Briefly: Inhibition of recombinant human N-terminal polyhis-tagged SIRT6 (1 to 355 residues) defatty-acylase activity expressed in Escherichia coli using SFP3 as substrate measured at 5 mins interval for 60 mins in presence of NAD+ by fluorescence assay. Put shortly:
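SIRT6 at 48 nM final with 2.5 μM SFP3 and 500 μM NAD⁺ in Tris-HCl pH 8.0 buffer with 150 mM NaCl, 1 mM DTT, 0.05% Triton X-100, final 0.2% DMSO. Enzyme added last. Fluorescence Ex 485/Em 535 nm read every 5 min for 60 min at 37 °C.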

The target of test [2] is T1, NAD-dependent protein deacetylase sirtuin-2 (Homo sapiens, UniProt Q8IXJ6).
T1 sequence (Q8IXJ6 whole entry): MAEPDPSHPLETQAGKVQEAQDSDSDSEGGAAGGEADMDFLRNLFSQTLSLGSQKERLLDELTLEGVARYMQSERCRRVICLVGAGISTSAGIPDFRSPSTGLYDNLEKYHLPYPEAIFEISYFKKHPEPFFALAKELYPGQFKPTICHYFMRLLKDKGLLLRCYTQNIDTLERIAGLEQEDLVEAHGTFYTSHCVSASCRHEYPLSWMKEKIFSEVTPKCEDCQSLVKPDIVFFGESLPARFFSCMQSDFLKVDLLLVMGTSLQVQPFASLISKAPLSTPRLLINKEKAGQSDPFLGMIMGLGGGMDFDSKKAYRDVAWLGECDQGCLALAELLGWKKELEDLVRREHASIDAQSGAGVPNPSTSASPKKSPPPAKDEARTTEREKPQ
Briefly: Inhibition of recombinant human SIRT2 deacylation activity using Fluor de Lys Sirt2 as substrate measured at 5 mins interval for 30 mins in presence of NAD+ by fluorescence assay.

Test [3] has as its target T2, NAD-dependent protein deacetylase sirtuin-3, mitochondrial (Homo sapiens, UniProt Q9NTG7).
T2 sequence (Q9NTG7 whole entry): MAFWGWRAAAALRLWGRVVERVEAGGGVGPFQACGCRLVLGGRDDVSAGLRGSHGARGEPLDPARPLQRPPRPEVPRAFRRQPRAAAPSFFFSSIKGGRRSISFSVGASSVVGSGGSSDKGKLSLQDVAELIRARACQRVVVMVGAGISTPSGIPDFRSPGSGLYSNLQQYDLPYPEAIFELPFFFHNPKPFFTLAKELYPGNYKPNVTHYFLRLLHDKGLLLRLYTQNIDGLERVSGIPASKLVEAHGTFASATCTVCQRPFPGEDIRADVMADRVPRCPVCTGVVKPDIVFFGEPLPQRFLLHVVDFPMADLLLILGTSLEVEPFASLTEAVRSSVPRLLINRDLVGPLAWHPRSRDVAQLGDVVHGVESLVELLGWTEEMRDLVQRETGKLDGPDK
Briefly: Inhibition of recombinant human SIRT3 (118 to 399 residues) defatty-acylase activity expressed in Escherichia coli using SFP3 as substrate measured at 5 mins interval for 60 mins in presence of NAD+ by fluorescence assay.

In test [4] the target is T3, NAD-dependent protein deacetylase sirtuin-1 (Homo sapiens, UniProt Q96EB6).
T3 sequence (Q96EB6 whole entry): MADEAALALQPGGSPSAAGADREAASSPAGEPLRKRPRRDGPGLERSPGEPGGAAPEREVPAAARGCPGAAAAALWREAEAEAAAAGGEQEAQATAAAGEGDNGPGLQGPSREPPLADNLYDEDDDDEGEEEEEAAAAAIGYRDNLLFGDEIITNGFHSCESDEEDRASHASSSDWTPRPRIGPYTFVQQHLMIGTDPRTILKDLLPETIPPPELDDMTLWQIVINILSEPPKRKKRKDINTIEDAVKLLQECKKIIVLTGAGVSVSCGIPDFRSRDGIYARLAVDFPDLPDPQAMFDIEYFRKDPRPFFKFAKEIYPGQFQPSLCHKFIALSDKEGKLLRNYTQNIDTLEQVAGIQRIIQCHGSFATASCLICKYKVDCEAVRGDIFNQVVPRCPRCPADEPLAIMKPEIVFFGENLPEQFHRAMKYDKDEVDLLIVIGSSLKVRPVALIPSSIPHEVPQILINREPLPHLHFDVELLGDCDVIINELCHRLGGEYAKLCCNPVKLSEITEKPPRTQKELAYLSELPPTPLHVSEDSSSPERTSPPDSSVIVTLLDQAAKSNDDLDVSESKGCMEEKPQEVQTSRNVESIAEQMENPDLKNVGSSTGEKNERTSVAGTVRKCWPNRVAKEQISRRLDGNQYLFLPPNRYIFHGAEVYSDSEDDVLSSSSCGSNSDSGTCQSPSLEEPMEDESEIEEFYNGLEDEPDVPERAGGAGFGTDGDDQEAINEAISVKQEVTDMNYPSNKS
Briefly: Inhibition of recombinant human C-terminal His6-tagged SIRT1 (Met1 to Ser747 residues) demyristoylase activity expressed in Escherichia coli using p53(Myr)-AMC as substrate measured after 3 hrs in presence of NAD+ and trypsin by fluorescence assay. In outline:
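SIRT1 at 14 nM final with 50 μM p53(Myr)-AMC and 500 μM NAD⁺ in Tris-HCl pH 8.0/NaCl/DTT/Triton buffer, 0.5% DMSO, 3 h at room temperature. Trypsin (100 nM final) plus nicotinamide (1 mM final) then added. Fluorescence Ex 355/Em 460 nm read every 5 min for 20 min at 37 °C. n = 3.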

In test [5] the target is T2, NAD-dependent protein deacetylase sirtuin-3, mitochondrial. Briefly: Inhibition of recombinant human SIRT3 (118 to 399 residues) demyristoylase activity expressed in Escherichia coli using p53(Myr)-AMC as substrate measured after 3 hrs in presence of NAD+ and trypsin by fluorescence assay.
For test [6], the target named is T1, NAD-dependent protein deacetylase sirtuin-2. Put plainly: Inhibition of recombinant human SIRT2 demyristoylase activity using p53(Myr)-AMC as substrate measured after 3 hrs in presence of NAD+ and trypsin by fluorescence assay.
Test [7] shares this target. Briefly: Inhibition of recombinant human SIRT2 defatty-acylase activity using SFP3 as substrate measured at 5 mins interval for 60 mins in presence of NAD+ by fluorescence assay.
For test [8], the target named is T3, NAD-dependent protein deacetylase sirtuin-1. Put plainly: Inhibition of recombinant human C-terminal His6-tagged SIRT1 (Met1 to Ser747 residues) defatty-acylase activity expressed in Escherichia coli using SFP3 as substrate measured at 5 mins interval for 60 mins in presence of NAD+ by fluorescence assay.
Test [9] has as its target T1, NAD-dependent protein deacetylase sirtuin-2. Put plainly: Inhibition of recombinant human SIRT2 deacylation activity expressed in Escherichia coli Rosetta2 using Fluor-de-Lys-SIRT2 deacetylase substrate measured after 2 hrs by fluorescence assay.

Counter-ions that a name gives are not always drawn. Non-standard residues stand in square brackets, D forms with d. Residues, ends and D or L forms follow the SMILES beside them. *: point of attachment. Lys(thiomyristoyl) = CCCCCCCCCCCCCC(=S)NCCCC[C@H](N)C(=O)O; Tfa = O=C(C(F)(F)F)*

Chain of NAD-dependent protein deacylase sirtuin-6 (Q8N6T7 whole entry, the tested form may be a part): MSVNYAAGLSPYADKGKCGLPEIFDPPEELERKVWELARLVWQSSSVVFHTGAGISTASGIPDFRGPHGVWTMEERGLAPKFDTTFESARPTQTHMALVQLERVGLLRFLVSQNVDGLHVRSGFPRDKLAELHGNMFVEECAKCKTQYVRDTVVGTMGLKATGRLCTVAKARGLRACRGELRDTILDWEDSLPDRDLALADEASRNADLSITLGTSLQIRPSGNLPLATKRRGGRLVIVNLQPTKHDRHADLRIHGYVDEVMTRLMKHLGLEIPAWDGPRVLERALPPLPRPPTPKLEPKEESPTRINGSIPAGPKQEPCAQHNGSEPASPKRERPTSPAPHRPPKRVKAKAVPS

In the case of `CCCCCCCCCCCCCC(=S)NCCCC[C@H](NC(=O)[C@@H](NC(=O)[C@H](CCCNC(=N)N)NC(C)=O)[C@@H](C)CC)C(=O)N[C@@H](CCCNC(=N)N)C(=O)N[C@@H](Cc1ccc(O)cc1)C(N)=O` (Ac-RI[Lys(thiomyristoyl)]RY-NH2), the IC50 in test [1] turned out to be 250 nM; in test [2] it was 110 nM; in test [3] it was 46 nM; in test [4], 26 nM; in test [5], 130 nM; in test [6] it was 44 nM. For the same molecule, the results for the IC50 in test [7] and in test [8] were 22 nM and 330 nM, respectively.

Consider `CC[C@H](C)[C@H](NC(=O)[C@H](CCCNC(=N)N)NC(C)=O)C(=O)N[C@@H](CCCCNC(=O)C(F)(F)F)C(=O)N[C@@H](CCCNC(=N)N)C(=O)N[C@@H](Cc1ccc(O)cc1)C(N)=O` (Ac-RIK(Tfa)RY-NH2), for which the IC50 in [2] is 67 nM; in [3], 540 nM; in [6] it was 1100 nM; in [7] it was 320 nM; in test [9], 31 nM; in test [8], over 2000 nM.
